Measured values taken from ChEMBL document CHEMBL2021796, “Synthesis and biological evaluation of a series of thieno-expanded tricyclic purine 2'-deoxy nucleoside analogues” (Bioorg Med Chem, 2012).

Tests used:
[1] = Cytotoxicity against HEL cells assessed as morphological changes by microscopic analysis; type: cell-based; settings: human
How it was run: (§1)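 Confluent HEL, Vero or HeLa cultures, or near-confluent MDCK cultures, exposed to fivefold compound dilutions in parallel with the antiviral cytopathicity tests. MCC is the lowest concentration causing microscopically visible alteration of cell morphology.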

[2] = Cytotoxicity against african green monkey Vero cells assessed as morphological changes by microscopic analysis; type: cell-based; settings: chlorocebus sabaeus; how it was run: as §1
Human alphaherpesvirus 2 = experiment: Antiviral activity against Herpes simplex virus 2 G infected in HEL cells assessed as inhibition of virus-induced cytopathogenicity; type: functional, organism-based; settings: Human alphaherpesvirus 2, strain G
How it was run: (§2)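 Confluent HEL, Vero or HeLa monolayers were infected with 100 CCID50 of virus while exposed to fivefold serial dilutions of compound. Virus-induced cytopathicity was scored when it reached completion in untreated infected controls. The EC50 is the concentration that inhibits cytopathicity by 50%.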

Human respirovirus 3 = experiment: Antiviral activity against Parainfluenza-3 virus infected in african green monkey Vero cells assessed as inhibition of virus-induced cytopathogenicity; type: functional, organism-based; settings: Human respirovirus 3, Vero
How it was run: (§3)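 Confluent cell monolayers (Vero for parainfluenza-3, HEL for HSV-1 TK−) inoculated with 100 CCID50 of virus alongside fivefold compound dilutions. Cytopathicity recorded once complete in untreated infected controls. EC50 is the concentration inhibiting virus-induced cytopathicity by 50%.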

Human alphaherpesvirus 3 [3] = experiment: Antiviral activity against Varicella zoster virus 07/1 infected in HEL cells assessed as reduction in viral plaque formation after 5 days relative to control; type: functional, organism-based; settings: Human alphaherpesvirus 3, 07/1, HEL, 120 h
How it was run: (§4)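 Confluent HEL cells were inoculated with 20 PFU VZV per well (Oka wild type or thymidine kinase-deficient 07-1). Residual virus was removed after 2 h and compound dilutions were added in duplicate. The EC50 is the concentration that reduces plaque formation by 50% after 5 days relative to untreated controls.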

[4] = system: Respiratory syncytial virus; experiment: Antiviral activity against Respiratory syncytial virus infected in HeLa cells; type: functional, organism-based; settings: human respiratory syncytial virus; how it was run: as §2
Human alphaherpesvirus 1 [5] = experiment: Antiviral activity against thymidine kinase-deficient Herpes simplex virus 1 infected in HEL cells assessed as inhibition of virus-induced cytopathogenicity; type: functional, organism-based; settings: Human alphaherpesvirus 1, HEL; how it was run: as §3
L1210 = experiment: Cytostatic activity against mouse L1210 cells after 2 days by coulter counter analysis; type: functional, cell-based; settings: L1210, 48 h
How it was run: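 L1210 cells at 300,000–500,000 cells/mL were mixed 1:1 with compound dilutions and incubated for 2 days at 37 °C. Cells were counted with a Coulter counter. The IC50 is the concentration that inhibits proliferation by 50%.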

[6] = Cytotoxicity against MDCK cells assessed as morphological changes by microscopic analysis; type: cell-based, Canis lupus familiaris; settings: dog; how it was run: as §1
[7] = system: Vesicular stomatitis virus; experiment: Antiviral activity against Vesicular stomatitis virus infected in HeLa cells; type: functional, organism-based; how it was run: as §2
Coxsackievirus B4 [8] = experiment: Antiviral activity against Coxsackie virus B4 infected in HeLa cells; type: functional, organism-based; settings: Enterovirus B
How it was run: (§5)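 Confluent HEL, Vero or HeLa monolayers were infected with 100 CCID50 of virus while exposed to fivefold serial dilutions of compound. Virus-induced cytopathicity was scored when it reached completion in untreated infected controls.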

Influenza B virus = experiment: Antiviral activity against influenza B virus infected in MDCK cells assessed as inhibition of virus-induced cytopathogenicity; type: functional, organism-based
How it was run: (§6)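 Nearly confluent MDCK cultures were infected while exposed to fivefold serial dilutions of compound. Cytopathicity was scored when it reached completion in untreated infected controls. The EC50 is the concentration that inhibits virus-induced cytopathicity by 50%.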

Coxsackievirus B4 [9] = experiment: Antiviral activity against Coxsackie virus B4 infected in african green monkey Vero cells assessed as inhibition of virus-induced cytopathogenicity; type: functional, organism-based; settings: Enterovirus B; how it was run: as §2
Punta Toro virus = experiment: Antiviral activity against Punta Toro virus infected in african green monkey Vero cells assessed as inhibition of virus-induced cytopathogenicity; type: functional, organism-based; how it was run: as §5
Human alphaherpesvirus 1 [10] = experiment: Antiviral activity against Herpes simplex virus 1 KOS infected in HEL cells assessed as inhibition of virus-induced cytopathogenicity; type: functional, organism-based; settings: Human alphaherpesvirus 1, KOS; how it was run: as §2
[11] = system: Vesicular stomatitis virus; experiment: Antiviral activity against Vesicular stomatitis virus infected in HEL cells assessed as inhibition of virus-induced cytopathogenicity; type: functional, organism-based; how it was run: as §5
[12] = system: Human immunodeficiency virus 1; experiment: Antiviral activity against Human immunodeficiency virus 1 3B infected in human CEM cells assessed as inhibition of virus-induced giant cell formation after 4 days by microscopic analysis; type: functional, organism-based; settings: CCRF-CEM, 96 h
How it was run: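 CEM cells at about 3 × 10^5 cells/cm3 were infected with 100 CCID50/ml of virus and seeded into wells containing compound dilutions. After 4 days at 37 °C, giant cell formation was assessed under the microscope.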

Human alphaherpesvirus 3 [13] = experiment: Antiviral activity against Varicella zoster virus OKA infected in HEL cells assessed as reduction in viral plaque formation after 5 days relative to control; type: functional, cell-based; settings: Human alphaherpesvirus 3, strain Oka vaccine, 120 h; how it was run: as §4
Human betaherpesvirus 5 [14] = experiment: Antiviral activity against Human cytomegalovirus Davis infected in HEL cells assessed as inhibition of virus-induced cytopathogenicity after 7 days by Giemsa staining-based microscopic analysis; type: functional, organism-based; settings: Human betaherpesvirus 5, Davis, 168 h
How it was run: (§7)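 Confluent HEL fibroblasts infected with strains AD-169 and Davis at 100 PFU per well. After 2 h adsorption, residual virus removed and medium with test compound added, in duplicate. Incubated 7 days at 37 °C. Cytopathogenicity scored microscopically after ethanol fixation and Giemsa staining. EC50 read from graphic plots of % cytopathogenicity versus concentration.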

[15] = system: Human immunodeficiency virus 2; experiment: Antiviral activity against Human immunodeficiency virus 2 ROD infected in human CEM cells assessed as inhibition of virus-induced giant cell formation after 4 days by microscopic analysis; type: functional, organism-based; settings: Human immunodeficiency virus 2, ISOLATE ROD, CCRF-CEM, 96 h
How it was run: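 CEM cells (~3 × 10^5 cells/cm3) infected with 100 CCID50 of HIV-2(ROD) per ml and seeded into microtiter wells holding compound dilutions. Incubated 4 days at 37 °C. Giant cell formation examined microscopically.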

[16] = system: Mammalian orthoreovirus 1; experiment: Antiviral activity against Reovirus-1 infected in african green monkey Vero cells assessed as inhibition of virus-induced cytopathogenicity; type: functional, organism-based; settings: Mammalian orthoreovirus 1, Vero; how it was run: as §2
Influenza A virus [17] = experiment: Antiviral activity against Influenza A virus H3N2 infected in MDCK cells assessed as inhibition of virus-induced cytopathogenicity; type: functional, organism-based; how it was run: as §6
Influenza A virus [18] = experiment: Antiviral activity against influenza A virus H1N1 infected in MDCK cells assessed as inhibition of virus-induced cytopathogenicity; type: functional, organism-based; how it was run: as §6
Sindbis virus = experiment: Antiviral activity against Sindbis virus infected in african green monkey Vero cells assessed as inhibition of virus-induced cytopathogenicity; type: functional, organism-based; how it was run: as §2
Human betaherpesvirus 5 [19] = experiment: Antiviral activity against Human cytomegalovirus AD169 infected in HEL cells assessed as inhibition of virus-induced cytopathogenicity after 7 days by Giemsa staining-based microscopic analysis; type: functional, organism-based; settings: Human betaherpesvirus 5, AD169, HEL, 168 h; how it was run: as §7
[20] = Cytotoxicity against human HeLa cells assessed as morphological changes by microscopic analysis; type: cell-based; how it was run: as §1

SMILES	MCC [1]	MCC [2]	EC50 (Human alphaherpesvirus 2)	EC50 (Human respirovirus 3)	EC50 (Human alphaherpesvirus 3 [3])	EC50 [4]	EC50 (Human alphaherpesvirus 1 [5])	IC50 (L1210)	MCC [6]	EC50 [7]	EC50 (Coxsackievirus B4 [8])	EC50 (Influenza B virus)	EC50 (Coxsackievirus B4 [9])	EC50 (Human alphaherpesvirus 1 [10])	EC50 [12]	EC50 [15]	EC50 [16]	EC50 (Influenza A virus [17])	EC50 (Influenza A virus [18])	MCC [20]	also measured
Nc1nc2c(sc3ncn([C@H]4C[C@H](O)[C@@H](CO)O4)c32)c(=O)[nH]1	> 100 µM	100 µM	> 100 µM	> 100 µM	71.3 µM	> 100 µM	> 100 µM	144 µM	0.8 µM	100 µM	> 100 µM	> 0.16 µM	> 100 µM	> 100 µM	≥ 250 µM	≥ 250 µM	> 100 µM	> 0.16 µM	> 0.16 µM	100 µM	EC50 (Punta Toro virus): > 100 µM; EC50 [11]: > 100 µM; EC50 (Human alphaherpesvirus 3 [13]): 71.3 µM; EC50 (Human betaherpesvirus 5 [14]): > 100 µM; EC50 (Sindbis virus): > 100 µM; EC50 (Human betaherpesvirus 5 [19]): > 100 µM
Nc1ncnc2c1sc1ncn([C@H]3C[C@H](O)[C@@H](CO)O3)c12	≥ 20 µM	> 100 µM	> 20 µM	> 100 µM	8.9 µM	> 100 µM	> 20 µM	53 µM	20 µM	> 100 µM	> 100 µM	> 4 µM	> 100 µM	> 20 µM	> 10 µM	> 10 µM	100 µM	> 4 µM	> 4 µM	> 100 µM	EC50 [11]: > 20 µM; EC50 (Human alphaherpesvirus 3 [13]): 8.9 µM; EC50 (Human betaherpesvirus 5 [14]): > 4 µM; EC50 (Human betaherpesvirus 5 [19]): > 4 µM
NC(=O)c1ncn([C@@H]2O[C@H](CO)[C@@H](O)[C@H]2O)n1 [RIBAVIRIN]	> 250 µM	> 250 µM	> 250 µM	85 µM						29 µM		4.5 µM	> 250 µM	> 250 µM	> 50 µM	> 50 µM	> 250 µM	5.1 µM	2.3 µM	> 250 µM	EC50 (Sindbis virus): > 250 µM
